Reference: ChEMBL document CHEMBL1154351, “Aspergillusol A, an alpha-glucosidase inhibitor from the marine-derived fungus Aspergillus aculeatus” (J Nat Prod, 2009)
The source made the active and inactive calls. The calls are words filed in the database; no cut-off is given here.

Tests used:
HepG2 = experiment: Cytotoxicity against human HepG2 cells after 4 days by MTT assay; format: functional, cell-based; settings: HepG2, 96 h
Procedure, shortened: (§1)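 MTT read-out of viability in human HepG2, HuCCA-1 and A549 cancer cell lines, with doxorubicin as reference drug; IC50 values determined.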

[1] = Cytotoxicity against HuCCa1 cells after 4 days by MTT assay; format: functional, cell-based; settings: Homo sapiens, HuCC-A1, 96 h; procedure, shortened: as §1
MOLT-3 = experiment: Cytotoxicity against human MOLT3 cells by XTT assay; format: functional, cell-based
Procedure, shortened: (§2)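 XTT read-out of viability in human MOLT-3 and HL-60 cell lines, with doxorubicin as reference drug; IC50 values determined.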

[2] = Inhibition of Saccharomyces cerevisiae alpha-glucosidase assessed as p-nitrophenol release by colorimetry
Procedure, shortened: (§3)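 Colorimetric assay with p-nitrophenyl α-D-glucoside substrate at 1.0 mM final. Enzyme at 0.1 U/mL final for S. cerevisiae α-glucosidase and 0.3 U/mL final for B. stearothermophilus α-glucosidase. Run in triplicate (n = 3), with 1-deoxynojirimycin as standard; IC50 determined.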

[3] = Inhibition of Bacillus stearothermophilus alpha-glucosidase assessed as p-nitrophenol release by colorimetry; design: species or system Geobacillus stearothermophilus; procedure, shortened: as §3
Aromatase = biological target: T1, Aromatase (Homo sapiens, UniProt P11511); experiment: Inhibition of aromatase
T1 sequence (P11511 whole entry): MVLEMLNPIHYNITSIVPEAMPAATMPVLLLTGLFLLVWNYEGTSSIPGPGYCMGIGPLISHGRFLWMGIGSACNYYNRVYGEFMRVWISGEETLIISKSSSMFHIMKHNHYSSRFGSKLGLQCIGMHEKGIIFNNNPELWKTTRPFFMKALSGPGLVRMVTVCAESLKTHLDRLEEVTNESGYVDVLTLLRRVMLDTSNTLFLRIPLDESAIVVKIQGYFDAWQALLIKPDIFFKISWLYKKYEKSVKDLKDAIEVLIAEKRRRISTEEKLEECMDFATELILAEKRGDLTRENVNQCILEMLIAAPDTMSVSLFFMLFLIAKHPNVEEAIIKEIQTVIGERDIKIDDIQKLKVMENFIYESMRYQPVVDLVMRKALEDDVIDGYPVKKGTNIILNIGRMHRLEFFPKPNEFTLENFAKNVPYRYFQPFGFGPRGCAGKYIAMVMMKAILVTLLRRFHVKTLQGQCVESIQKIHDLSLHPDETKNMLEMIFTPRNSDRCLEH

A549 [4] = experiment: Cytotoxicity against human A549 cells after 4 days by MTT assay; format: functional, cell-based; settings: A549, 96 h; procedure, shortened: as §1
HL-60 = experiment: Cytotoxicity against human HL60 cells by XTT assay; format: functional, cell-based; procedure, shortened: as §2
HuCC-A1 = experiment: Cytotoxicity against HuCCa1 cells at 240 uM after 4 days by MTT assay; format: functional, cell-based; settings: Homo sapiens
A549 [5] = experiment: Cytotoxicity against human A549 cells at 240 uM after 4 days by MTT assay; format: functional, cell-based

| SMILES | IC50 (HepG2) [µM] | IC50 [1] [µM] | IC50 (MOLT-3) [µM] | IC50 [2] [µM] | IC50 [3] [µM] | IC50 (Aromatase) [µM] | IC50 (A549 [4]) [µM] | IC50 (HL-60) [µM] | Activity (HuCC-A1) | Activity (A549 [5]) |
| --- | --- | --- | --- | --- | --- | --- | --- | --- | --- | --- |
| COc1cccc2c1C(=O)c1c(O)c3c(c(O)c1C2=O)C[C@@](O)(C(=O)CO)C[C@@H]3O[C@H]1C[C@H](N)[C@H](O)[C@H](C)O1 [DOXORUBICIN] | 0.37 | 0.64 | 0.04 |  |  |  |  |  |  |  |
| OC[C@H]1NC[C@H](O)[C@@H](O)[C@@H]1O [DUVOGLUSTAT] |  |  |  | 222 | 0.45 |  |  |  |  |  |
| O=C(OC[C@@H](O)[C@@H](O)COC(=O)/C(Cc1ccc(O)cc1)=N\O)/C(Cc1ccc(O)cc1)=N\O [ASPERGILLUSOL A] | > 105 | 50 | 19 | 465 | 1060 | > 100 | 74 |  |  |  |
| O=C(OC[C@@H](OC(=O)c1ccccc1)[C@@H](COC(=O)c1ccccc1)OC(=O)c1ccccc1)c1ccccc1 | 29 |  |  |  |  |  |  | 44 | inactive | inactive |
